Data reported in ChEMBL document CHEMBL3808301, “Bioactive Iridoid Glycosides from the Whole Plants of Rehmannia chingii” (J Nat Prod, 2016).

How the values were obtained:
[1] = Cytotoxicity against human Bel7402 cells by MTT assay; assay type: functional, cell-based; details: Bel-7402
[2] = Cytotoxicity against human BGC823 cells by MTT assay; assay type: functional, cell-based; details: BGC-823
A2780 = assay: Cytotoxicity against human A2780 cells by MTT assay; assay type: functional, cell-based
HT-29 = assay: Cytotoxicity against human HT-29 cells by MTT assay; assay type: functional, cell-based
A549 = assay: Cytotoxicity against human A549 cells by MTT assay; assay type: functional, cell-based
[3] = Cytotoxicity against mouse BV2 cells assessed as cell viability by MTT assay; assay type: cell-based, BV-2; details: read-out: Activity
How it was run: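 Murine microglial BV2 cells under the LPS-activation conditions of the NO assay. Viability read by MTT and expressed as a percentage of the LPS-only treatment group. Means ± SD from three independent experiments.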

BV-2 = assay: Inhibition of LPS-induced NO production in mouse BV2 cells assessed as reduction in nitrite level pretreated for 24 hrs before LPS treatment for additional 24 hrs by Griess reaction method; assay type: functional, cell-based
How it was run: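 BV2 microglia plated and preincubated 24 h, then exposed to LPS 0.3 μg/mL for a further 24 h. Nitrite in the culture supernatant measured by Griess reaction at OD 550 nm against a NaNO2 standard. Curcumin served as positive control. IC50 given as mean ± SD of three independent experiments.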

HepG2 = assay: Hepatoprotective activity against APAP-induced toxicity in human HepG2 cells assessed as cell survival rate at 10 uM incubated for 48 hrs by MTT assay; assay type: functional; details: HepG2, 48 h, read-out: Survival
How it was run: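 HepG2 cells grown in DMEM with 10% fetal calf serum and penicillin/streptomycin at 37 °C, 5% CO2, then seeded and incubated overnight. Test sample (10 μM) added together with APAP (final 8 mM) for 48 h. MTT at 0.5 mg/mL for 4 h, formazan dissolved in DMSO, absorbance read at 570 nm. Survival given as % of normal cells; bicyclol (10 μM) positive control; n = 3.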

SMILES | IC50 [1] [µM] | IC50 [2] [µM] | IC50 (A2780) [µM] | IC50 (HT-29) [µM] | IC50 (A549) [µM] | viability [3] [%] | IC50 (BV-2) [µM] | viability at 10 µM (HepG2) [%]
C[C@]1(O)C=CC2=CCO[C@@H](O[C@@H]3O[C@H](CO)[C@@H](O)[C@H](O)[C@H]3O)[C@@H]21 | > 10 | > 10 | > 10 | > 10 | > 10 |  |  | 
CC(/C=C/[C@@]1(O)C(C)(C)CCC[C@@]1(C)O)=C\C(=O)O[C@H]1[C@H](O[C@@H]2OC=C[C@H]3[C@H](O)[C@@H]4O[C@]4(CO)[C@@H]23)O[C@H](CO)[C@@H](O)[C@@H]1O | > 10 | > 10 | > 10 | > 10 | > 10 | 91.7 | 2.5 | 
C[C@]1(O)C[C@@H](O)[C@@H]2C[C@@H](O[C@H]3C[C@@](C)(O)[C@@H]4[C@@H](O[C@H]5O[C@@H](CO)[C@H](O)[C@@H](O)[C@@H]5O)OC=C[C@@H]43)O[C@@H](O[C@H]3O[C@@H](CO)[C@H](O)[C@@H](O)[C@@H]3O)[C@@H]21 | > 10 | > 10 | > 10 | > 10 | > 10 |  |  | 
OCC1=C[C@@H](O)[C@]2(O[C@@H]3O[C@H](CO)[C@@H](O)[C@H](O)[C@H]3O)C=CO[C@@H](O[C@@H]3O[C@H](CO)[C@@H](O)[C@H](O)[C@H]3O)[C@H]12 | > 10 | > 10 | > 10 | > 10 | > 10 |  |  | 
C[C@]1(O)C[C@@H](O)[C@@H]2C=CO[C@@H](O[C@@H]3O[C@H](CO)[C@@H](O)[C@H](O[C@@H]4C[C@@H]5[C@H]([C@H](O[C@@H]6O[C@H](CO)[C@@H](O)[C@H](O)[C@H]6O)O4)[C@@](C)(O)C[C@H]5O)[C@H]3O)[C@@H]21 | > 10 | > 10 | > 10 | > 10 | > 10 |  |  | 
C[C@]1(O)C[C@@H](O)[C@@H]2C[C@H](O[C@H]3C[C@@](C)(O)[C@@H]4[C@@H](O[C@H]5O[C@@H](CO)[C@H](O)[C@@H](O)[C@@H]5O)OC=C[C@@H]43)O[C@@H](O[C@H]3O[C@@H](CO)[C@H](O)[C@@H](O)[C@@H]3O)[C@@H]21 | > 10 | > 10 | > 10 | > 10 | > 10 |  |  | 
CC(/C=C/[C@@]1(O)C(C)(C)CCC[C@@]1(C)O)=C\C(=O)O[C@@H]1C[C@](C)(O)[C@H]2[C@H](O[C@@H]3O[C@H](CO)[C@@H](O)[C@H](O)[C@H]3O)OC=C[C@H]21 [REHMAGLUTOSIDE F] | > 10 | > 10 | > 10 | > 10 | > 10 |  |  | 63.4
O=C(O[C@H]1[C@@H]2C=CO[C@@H](O[C@@H]3O[C@H](CO)[C@@H](O)[C@H](O)[C@H]3O)[C@@H]2[C@@]2(CO)O[C@@H]12)c1ccc(O)cc1 [CATALPOSIDE] | > 10 | > 10 | > 10 | > 10 | > 10 |  |  | 
OCC1=C[C@@H](O)[C@]2(O[C@@H]3O[C@H](CO)[C@@H](O)[C@H](O)[C@H]3O[C@H]3O[C@@H](CO)[C@H](O)[C@@H](O)[C@@H]3O[C@@H]3O[C@H](CO)[C@@H](O)[C@H](O)[C@H]3O)C=CO[C@@H](O[C@@H]3O[C@H](CO)[C@@H](O)[C@H](O)[C@H]3O)[C@H]12 | > 10 | > 10 | > 10 | > 10 | > 10 |  |  | 64
C[C@H]1[C@H]2[C@H](O[C@@H]3O[C@H](COC(=O)/C=C/c4ccccc4)[C@@H](O)[C@H](O)[C@H]3O)OC=C(C(=O)O)[C@H]2C[C@@H]1O | > 10 | > 10 | > 10 | > 10 | > 10 |  |  | 65.9
C[C@]1(O)C[C@@H](O)[C@@H]2C=CO[C@@H](O[C@@H]3O[C@H](CO)[C@@H](O)[C@H](O)[C@H]3O)[C@@H]21 | > 10 | > 10 | > 10 | > 10 | > 10 |  |  | 69.9
C[C@]1(O)C[C@@H](O)[C@]2(O)C=CO[C@@H](O[C@@H]3O[C@H](CO)[C@@H](O)[C@H](O)[C@H]3O)[C@@H]21 | > 10 | > 10 | > 10 | > 10 | > 10 |  |  | 
CC(/C=C/[C@@]1(O)C(C)(C)CCC[C@@]1(C)O[C@@H]1O[C@H](C)[C@@H](O)[C@H](O)[C@H]1O)=C\C(=O)O[C@@H]1C[C@](C)(O)[C@H]2[C@H](O[C@@H]3O[C@H](CO)[C@@H](O)[C@H](O)[C@H]3O)OC=C[C@H]21 | > 10 | > 10 | > 10 | > 10 | > 10 |  |  | 
COc1cc(/C=C/C(=O)O[C@H]2[C@@H]3C=CO[C@@H](O[C@@H]4O[C@H](CO)[C@@H](O)[C@H](O)[C@H]4O)[C@@H]3[C@@]3(CO)O[C@@H]23)ccc1O | > 10 | > 10 | > 10 | > 10 | > 10 |  |  | 
OC[C@H]1O[C@@H](O[C@@H]2OC=C[C@H]3[C@H](O)[C@@H]4O[C@]4(CO)[C@@H]23)[C@H](O)[C@@H](O)[C@@H]1O [CATALPOL] | > 10 | > 10 | > 10 | > 10 | > 10 | 86.1 | 7.3 | 69.1
C[C@]1(O)CCC2=CCO[C@@H](O[C@@H]3O[C@H](CO)[C@@H](O)[C@H](O)[C@H]3O)[C@@H]21 | > 10 | > 10 | > 10 | > 10 | > 10 |  |  | 
OC[C@H]1O[C@@H](O[C@@H]2OC=C[C@H]3[C@H](O[C@@H]4O[C@H](CO)[C@@H](O)[C@H](O)[C@H]4O)[C@@H]4O[C@]4(CO)[C@@H]23)[C@H](O)[C@@H](O)[C@@H]1O | > 10 | > 10 | > 10 | > 10 | > 10 |  |  | 
OCC1=C[C@@H](O)[C@@H]2C=CO[C@@H](O[C@@H]3O[C@H](CO)[C@@H](O)[C@H](O)[C@H]3O)[C@H]12 [AUCUBIN] | > 10 | > 10 | > 10 | > 10 | > 10 |  |  | 
C[C@@]1(O)[C@@H]2C(=C[C@H]1O[C@@H]1O[C@H](C(=O)O)[C@@H](O)[C@H](O)[C@H]1O)C=CO[C@H]2O[C@@H]1O[C@H](CO)[C@@H](O)[C@H](O)[C@H]1O | > 10 | > 10 | > 10 | > 10 | > 10 |  |  | 
C[C@]1(O)[C@H](O)C=C2C=CO[C@@H](O[C@@H]3O[C@H](CO)[C@@H](O)[C@H](O)[C@H]3O)[C@@H]21 | > 10 | > 10 | > 10 | > 10 | > 10 |  |  | 
C[C@]1(O)C[C@@H](O[C@@H]2O[C@H](CO)[C@@H](O)[C@H](O)[C@H]2O)[C@@H]2C=CO[C@@H](O[C@@H]3O[C@H](CO)[C@@H](O)[C@H](O)[C@H]3O)[C@@H]21 | > 10 | > 10 | > 10 | > 10 | > 10 |  |  | 
OCC1=C[C@@H](O)[C@]2(O[C@@H]3O[C@H](CO)[C@@H](O)[C@H](O)[C@H]3O[C@H]3O[C@@H](CO)[C@H](O)[C@@H](O)[C@@H]3O)C=CO[C@@H](O[C@@H]3O[C@H](CO)[C@@H](O)[C@H](O)[C@H]3O)[C@H]12 | > 10 | > 10 | > 10 | > 10 | > 10 |  |  | 
COc1cc(/C=C/C(=O)CC(=O)/C=C/c2ccc(O)c(OC)c2)ccc1O [CURCUMIN] |  |  |  |  |  | 93.4 | 0.52 | 
OC[C@H]1O[C@H](OC[C@H]2O[C@@H](O[C@@H]3OC=C[C@H]4[C@H](O)[C@@H]5O[C@]5(CO)[C@@H]34)[C@H](O)[C@@H](O)[C@@H]2O)[C@H](O)[C@@H](O)[C@H]1O | > 10 | > 10 | > 10 | > 10 | > 10 |  |  | 
COC(=O)c1cc(OC)c2c(c1-c1c(CO)cc(OC)c3c1OCO3)OCO2 [BICYCLOL] |  |  |  |  |  |  |  | 66.5
